Assay results collected from several papers.
Each line is one published result; the experiments were not run side by side.

Structure (SMILES) | tested on | test | test system | setting | quantity | result
NS(=O)(=O)c1nnc(NC(=O)CCC2CC3CCC2C3)s1 (stereo not shown) |  | metabolic stability | mouse, liver microsomes | 1 h | compound remaining | 41%
Cc1cc(/C=C/C#N)cc(C)c1Nc1ccnc(Nc2ccc(C#N)cc2)n1 | MT4 | cell growth or viability, MTT |  | 5 days | CC50 | > 5.46 µM
N#Cc1ccc(C[C@H](Nc2c(Nc3ccc(F)cc3)c(=O)c2=O)C(=O)N2CCc3ccccc32)cc1 |  | metabolic stability | rat, liver microsomes | 10 µM, 30 min, pH 7.4 | compound remaining | 35%
Cc1cn([C@H]2C[C@H](N=[N+]=[N-])[C@@H](CO)O2)c(=O)[nH]c1=O | MT4 | cell growth or viability, MTT |  | 5 days | CC50 | > 7.48 µM
N#C[C@@]1(c2ccc3c(N)ncnn23)O[C@H](CO)[C@@H](O)[C@H]1O |  |  | dog, plasma | 1 µM | fraction unbound | 0.881
Cc1cc(C#N)cc(C)c1Oc1nc(Nc2ccc(C#N)cc2)nc(N)c1Br | MT4 | cell growth or viability, MTT |  | 5 days | CC50 | > 4.59 µM
N#Cc1ccc(C[C@H](NC(=O)c2cc3ccc(F)cc3[nH]2)C(=O)N2CCc3ccccc32)cc1 |  | metabolic stability | rat, liver microsomes | 10 µM, 30 min, pH 7.4 | compound remaining | 90%
NS(=O)(=O)c1nnc(NC(=O)C2CCCC3(CCCCC3)C2)s1 (stereo not shown) |  | metabolic stability | mouse, liver microsomes | 1 h | compound remaining | 47.7%
N#Cc1ccc(C[C@H](Nc2ncc(-c3ccc(F)cc3)o2)C(=O)N2CCc3ccccc32)cc1 |  | metabolic stability | rat, liver microsomes | 10 µM, 30 min, pH 7.4 | compound remaining | 40%
COc1cc(-c2cc(C(C)=O)n3ccccc23)c(OC)cc1Cn1ccnc1 |  | metabolic stability | rat, liver microsomes | 1 µM, 1 h, pH 7.4 | compound remaining | 62%
